The source of these data is ChEMBL document CHEMBL1255388, “Antimalarial asexual stage-specific and gametocytocidal activities of HIV protease inhibitors” (Antimicrob Agents Chemother, 2010).

Broadly, the pEC50 is the EC50 on a negative log10 scale, so that one unit is a factor of ten. High values mean a small EC50, low ones a large EC50.

Each structure is given as a SMILES string. pEC50: −log10 of the molar value. Activity calls are given as the source filed them. The rule behind the calls is not given here.

What all share (assay type): functional, organism-based
For experiment [1], the system named is Plasmodium falciparum. Description: Antimicrobial activity against chloroquine-resistant Plasmodium falciparum Dd2 after 48 hrs. As to conditions: Dd2, 48 h. Summed up:
(§1)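 In vitro growth inhibition of P. falciparum asexual cultures. Concentrations giving 10, 50 and 90% inhibition (± SE) were obtained by nonlinear regression curve fitting. Each assay was run in triplicate on at least two separate occasions.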

Experiment [2] relates to Plasmodium falciparum. The experiment can be described thus: Antimicrobial activity against chloroquine-sensitive Plasmodium falciparum 3D7 after 48 hrs. As to conditions: 3D7, 48 h. The gist of the method: as §1
For experiment [3], the system named is Plasmodium falciparum. Description: Antigametocyte activity against drug-resistant ring stage Plasmodium falciparum Dd2 […] assessed as inhibition of parasite growth at 50 nM after 1 to 8 hrs. Summed up:
(§2)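 Synchronized P. falciparum cultures were drug-exposed at 0 (ring), 24 (trophozoite) or 36 h (schizont) post-synchronization. They were then washed, resuspended in drug-free medium and seeded with 0.5 μCi/well [3H]hypoxanthine for 40 h. Incorporation was compared with vehicle controls. Triplicate, on at least two separate occasions.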

Experiment [4] has as its system Plasmodium falciparum. Description: Antigametocyte activity against drug-resistant Plasmodium falciparum Dd2 schizonts assessed as inhibition of parasite growth at 50 nM after 1 to 8 hrs. The gist of the method:
as §2

The test system of experiment [5] is Plasmodium falciparum. Description: Antigametocyte activity against drug-resistant Plasmodium falciparum Dd2 trophozoites assessed as inhibition of parasite growth at 50 nM after 1 to 8 hrs. The gist of the method: as §2
Experiment [6] concerns Plasmodium falciparum. The experiment can be described thus: Antimicrobial activity against chloroquine-sensitive Plasmodium falciparum D10 after 48 hrs. The conditions noted are these: D10, 48 h. The gist of the method:
as §1

Experiment [7] concerns Plasmodium falciparum. The experiment can be described thus: Antigametocyte activity against Plasmodium falciparum D10 schizonts assessed as inhibition of parasite growth at 50 nM after 1 to 8 hrs. The gist of the method:
(§3)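 Synchronized D10 cultures exposed to drug at 0 h (ring), 24 h (trophozoite) or 36 h (schizont) postsynchronization. After exposure, parasites washed, resuspended in drug-free medium and labelled with 0.5 μCi/well [3H]hypoxanthine for 40 h. Uptake compared with vehicle controls. Triplicate wells, repeated on at least two separate occasions.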

For experiment [8], the system named is Plasmodium falciparum. The experiment can be described thus: Antigametocyte activity against ring stage Plasmodium falciparum D10 assessed as inhibition of parasite growth at 50 nM after 1 to 8 hrs. The gist of the method:
as §3

The test system of experiment [9] is Plasmodium falciparum. Description: Antimicrobial activity against Plasmodium falciparum harboring […]-tagged Pfs16 protein after 48 hrs. Summed up:
as §1

Experiment [10] deals with Plasmodium falciparum. Description: Antigametocyte activity against Plasmodium falciparum D10 trophozoites assessed as inhibition of parasite growth at 50 nM after 1 to 8 hrs. The gist of the method:
as §3

Experiment [11] concerns Plasmodium falciparum. The experiment can be described thus: Antigametocyte activity against drug-resistant ring stage Plasmodium falciparum Dd2 assessed as inhibition of parasite growth at 20 uM after 1 to 8 hrs. Summed up:
as §2

In experiment [12] the test system is Plasmodium falciparum. The experiment can be described thus: Antigametocyte activity against drug-resistant Plasmodium falciparum Dd2 schizonts assessed as inhibition of parasite growth at 20 uM after 1 to 8 hrs. The gist of the method: as §2
Experiment [13] deals with Plasmodium falciparum. Description: Antigametocyte activity against drug-resistant Plasmodium falciparum Dd2 trophozoites assessed as inhibition of parasite growth at 20 uM after 1 to 8 hrs. The gist of the method:
as §2

The subject of experiment [14] is Plasmodium falciparum. Description: Antigametocyte activity against ring stage Plasmodium falciparum D10 assessed as inhibition of parasite growth at 20 uM after 1 to 8 hrs. The gist of the method: as §3
The test system of experiment [15] is Plasmodium falciparum. Description: Antigametocyte activity against Plasmodium falciparum D10 schizonts assessed as inhibition of parasite growth at 20 uM after 1 to 8 hrs. Summed up: as §3
For experiment [16], the system named is Plasmodium falciparum. Description: Antigametocyte activity against Plasmodium falciparum harboring GFP-tagged Pfs16 protein assessed as reduction in number of gametocytes after 40 hrs by [3H]hypoxanthine incorporation assay.
Experiment [17] deals with Plasmodium falciparum. The experiment can be described thus: Antigametocyte activity against Plasmodium falciparum D10 trophozoites assessed as inhibition of parasite growth at 20 uM after 1 to 8 hrs. Summed up:
as §3

Experiment [18] concerns Plasmodium falciparum. The experiment can be described thus: Antigametocyte activity against ring stage Plasmodium falciparum D10 assessed as inhibition of parasite growth at 150 uM after 1 to 8 hrs. The gist of the method:
as §3

For experiment [19], the system named is Plasmodium falciparum. Description: Antigametocyte activity against Plasmodium falciparum harboring GFP-tagged Pfs16 protein assessed as inhibition of [3H]hypoxanthine incorporation after 40 hrs.
Experiment [20] has as its system Plasmodium falciparum. The experiment can be described thus: Antigametocyte activity against Plasmodium falciparum D10 trophozoites assessed as inhibition of parasite growth at 150 uM after 1 to 8 hrs. Summed up:
as §3

Experiment [21] deals with Plasmodium falciparum. Description: Antigametocyte activity against drug-resistant Plasmodium falciparum Dd2 trophozoites assessed as inhibition of parasite growth at 150 uM after 1 to 8 hrs. Summed up: as §2
For experiment [22], the system named is Plasmodium falciparum. The experiment can be described thus: Antigametocyte activity against drug-resistant ring stage Plasmodium falciparum Dd2 assessed as inhibition of parasite growth at 150 uM after 1 to 8 hrs. The gist of the method: as §2
For experiment [23], the system named is Plasmodium falciparum. Description: Antigametocyte activity against Plasmodium falciparum D10 schizonts assessed as inhibition of parasite growth at 150 uM after 1 to 8 hrs. The gist of the method:
as §3

The test system of experiment [24] is Plasmodium falciparum. The experiment can be described thus: Antigametocyte activity against drug-resistant Plasmodium falciparum Dd2 schizonts assessed as inhibition of parasite growth at 150 uM after 1 to 8 hrs. The gist of the method:
as §2

The subject of experiment [25] is Plasmodium falciparum. The experiment can be described thus: Antigametocyte activity against drug-resistant Plasmodium falciparum Dd2 trophozoites assessed as inhibition of parasite growth at 40 uM after 1 to 8 hrs. Summed up: as §2
Experiment [26] concerns Plasmodium falciparum. Description: Antigametocyte activity against Plasmodium falciparum D10 trophozoites assessed as inhibition of parasite growth at 40 uM after 1 to 8 hrs. Summed up: as §3
The test system of experiment [27] is Plasmodium falciparum. Description: Antigametocyte activity against drug-resistant ring stage Plasmodium falciparum Dd2 assessed as inhibition of parasite growth at 40 uM after 1 to 8 hrs. The gist of the method: as §2
Experiment [28] has as its system Plasmodium falciparum. The experiment can be described thus: Antigametocyte activity against drug-resistant Plasmodium falciparum Dd2 schizonts assessed as inhibition of parasite growth at 40 uM after 1 to 8 hrs. Summed up: as §2
In experiment [29] the test system is Plasmodium falciparum. Description: Antigametocyte activity against ring stage Plasmodium falciparum D10 assessed as inhibition of parasite growth at 40 uM after 1 to 8 hrs. The gist of the method:
as §3

For experiment [30], the system named is Plasmodium falciparum. The experiment can be described thus: Antigametocyte activity against Plasmodium falciparum D10 schizonts assessed as inhibition of parasite growth at 40 uM after 1 to 8 hrs. The gist of the method:
as §3

`CC(C)CN(C[C@@H](O)[C@H](Cc1ccccc1)NC(=O)O[C@H]1CO[C@H]2OCC[C@H]21)S(=O)(=O)c1ccc(N)cc1` showed a pEC50 with Plasmodium falciparum [1] of 4.15.

In the case of `CCN(CC)CCCC(C)Nc1ccnc2cc(Cl)ccc12` (configuration not stated) [CHLOROQUINE], the figures for the pEC50 with Plasmodium falciparum [2], in the experiment with Plasmodium falciparum [6] and with Plasmodium falciparum [9] were 7.60, 7.64 and 7.64, respectively. Further, the inhibition result in the experiment on Plasmodium falciparum [3] and in the experiment with Plasmodium falciparum [8] was “inactive” in each case. For the same compound, the inhibition entry in the experiment on Plasmodium falciparum [4], with Plasmodium falciparum [5], with Plasmodium falciparum [7] and in the experiment with Plasmodium falciparum [10] was “Active” throughout.

Turning to `Cc1cccc(C)c1OCC(=O)N[C@@H](Cc1ccccc1)[C@@H](O)C[C@H](Cc1ccccc1)NC(=O)[C@H](C(C)C)N1CCCNC1=O` [LOPINAVIR], the inhibition entry in the experiment with Plasmodium falciparum [11] and with Plasmodium falciparum [14] was “inactive” throughout. Further, the inhibition result in the experiment with Plasmodium falciparum [12], with Plasmodium falciparum [13], in the experiment with Plasmodium falciparum [15] and with Plasmodium falciparum [17] was “Active” each time. In addition, the pEC50 was 5.70 in the experiment on Plasmodium falciparum [2], 5.70 in the experiment with Plasmodium falciparum [6] and 5.52 in the experiment with Plasmodium falciparum [9]. For the same compound, the inhibition entry in the experiment with Plasmodium falciparum [16] is “Dose-dependent effect”.

As to `CC(C)c1nc(CN(C)C(=O)N[C@H](C(=O)N[C@@H](Cc2ccccc2)C[C@H](O)[C@H](Cc2ccccc2)NC(=O)OCc2cncs2)C(C)C)cs1` [RITONAVIR], the results for the pEC50 in the experiment on Plasmodium falciparum [2], in the experiment on Plasmodium falciparum [6] and in the experiment on Plasmodium falciparum [9] were 5.52, 5.52 and 5.30, respectively. Further, the inhibition entry in the experiment on Plasmodium falciparum [16] was “Dose-dependent effect”.

In the case of `CCC[C@@]1(CCc2ccccc2)CC(O)=C([C@H](CC)c2cccc(NS(=O)(=O)c3ccc(C(F)(F)F)cn3)c2)C(=O)O1`, the inhibition entry with Plasmodium falciparum [18] and with Plasmodium falciparum [22] was “inactive” throughout. Further, the inhibition result in the experiment on Plasmodium falciparum [19], in the experiment with Plasmodium falciparum [20], in the experiment on Plasmodium falciparum [21], in the experiment with Plasmodium falciparum [23] and with Plasmodium falciparum [24] was “Active” each time. The pEC50 was 4.70 in the experiment with Plasmodium falciparum [2], 4.68 in the experiment on Plasmodium falciparum [1], 4.92 with Plasmodium falciparum [6] and 4.74 with Plasmodium falciparum [9]. Besides, the inhibition result in the experiment with Plasmodium falciparum [16] is “Dose-dependent effect”.

As for `CC(C)(C)NC(=O)[C@@H]1C[C@@H]2CCCC[C@@H]2CN1C[C@@H](O)[C@H](Cc1ccccc1)NC(=O)[C@H](CC(N)=O)NC(=O)c1ccc2ccccc2n1`, the inhibition result with Plasmodium falciparum [18], in the experiment on Plasmodium falciparum [25], in the experiment with Plasmodium falciparum [26] and in the experiment with Plasmodium falciparum [28] was “Active” throughout. The pEC50 with Plasmodium falciparum [2] was 5.52; in the experiment with Plasmodium falciparum [6] it was 5.52; in the experiment with Plasmodium falciparum [9], 5.30. The inhibition result in the experiment on Plasmodium falciparum [27], in the experiment on Plasmodium falciparum [29] and in the experiment on Plasmodium falciparum [30] was “inactive” throughout. Moreover, in the experiment on Plasmodium falciparum [16], the inhibition entry is “Dose-dependent effect”.
